According to ChEMBL document CHEMBL1135468 (J Med Chem, 2002):
*1 amine or outer side, *2 acyl side, *3 side chain or, on linkers, in order; H or OH if unused. Where a SMILES comes first, the peptide text is derived from it. Bridges are numbered along the chain shown (N, C = ends). [ ]: non-standard residue; d: D form. The star is where a group is joined. 6FAM = O=C1OC2(c3ccc(O)cc3Oc3cc(O)ccc32)c2cc(C(=O)*)ccc21; X1 = O=C([C@@H](O)CS[*:2])[*:1]; Orn = NCCC[C@H](N)C(=O)O; Mpa = O=C(O)CCS

Columns and labels:
[1] = target: Vasopressin V1a receptor (Homo sapiens, UniProt P37288); test: Binding affinity for human Vasopressin V1a receptor
Vasopressin V1a receptor, sequence (P37288 whole entry): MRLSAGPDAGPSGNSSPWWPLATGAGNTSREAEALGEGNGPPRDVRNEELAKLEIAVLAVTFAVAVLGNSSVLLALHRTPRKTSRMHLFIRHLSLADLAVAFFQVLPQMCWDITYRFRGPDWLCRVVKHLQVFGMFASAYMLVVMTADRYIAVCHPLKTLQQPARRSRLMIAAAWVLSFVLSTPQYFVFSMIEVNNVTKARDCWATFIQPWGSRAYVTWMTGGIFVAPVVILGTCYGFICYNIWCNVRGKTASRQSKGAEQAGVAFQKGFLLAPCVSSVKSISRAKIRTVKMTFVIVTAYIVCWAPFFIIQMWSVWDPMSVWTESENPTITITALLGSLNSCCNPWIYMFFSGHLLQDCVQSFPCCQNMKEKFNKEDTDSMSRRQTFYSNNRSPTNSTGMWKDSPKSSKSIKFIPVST

[2] = target: T1, Vasopressin V1b receptor (Homo sapiens, UniProt P47901); test: Binding affinity towards human Vasopressin V1b receptor
T1 sequence (P47901 whole entry): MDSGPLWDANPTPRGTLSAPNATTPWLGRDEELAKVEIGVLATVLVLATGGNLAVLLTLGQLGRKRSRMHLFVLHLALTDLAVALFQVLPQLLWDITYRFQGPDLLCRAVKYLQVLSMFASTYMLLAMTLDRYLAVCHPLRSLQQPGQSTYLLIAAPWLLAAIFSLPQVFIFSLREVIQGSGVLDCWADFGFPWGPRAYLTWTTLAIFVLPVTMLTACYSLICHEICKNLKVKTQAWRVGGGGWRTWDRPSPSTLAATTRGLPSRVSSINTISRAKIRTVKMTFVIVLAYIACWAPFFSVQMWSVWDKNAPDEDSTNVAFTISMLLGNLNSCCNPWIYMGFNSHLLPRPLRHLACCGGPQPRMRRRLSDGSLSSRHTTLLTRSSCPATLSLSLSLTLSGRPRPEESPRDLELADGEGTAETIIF
Outline: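 Competition binding on membranes from CHO cells stably expressing one human receptor, butyrate-treated (5 mM, overnight). Radioligands: OT, 200-250 pM [125I]OTA or 120-180 pM [125I]HO-LVA; V1a, 40-60 pM [125I]HO-LVA; V1b, 1-3 nM [3H]AVP. Competitor 1 pM-1 µM; nonspecific with 1 µM unlabeled ligand; 1 h, 30 °C. Ki by nonlinear least-squares, ≥3 experiments in triplicate.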

[3] = target: Vasopressin V2 receptor (Homo sapiens, UniProt P30518); test: Binding affinity towards human Vasopressin V2 receptor
Vasopressin V2 receptor, sequence (P30518 whole entry): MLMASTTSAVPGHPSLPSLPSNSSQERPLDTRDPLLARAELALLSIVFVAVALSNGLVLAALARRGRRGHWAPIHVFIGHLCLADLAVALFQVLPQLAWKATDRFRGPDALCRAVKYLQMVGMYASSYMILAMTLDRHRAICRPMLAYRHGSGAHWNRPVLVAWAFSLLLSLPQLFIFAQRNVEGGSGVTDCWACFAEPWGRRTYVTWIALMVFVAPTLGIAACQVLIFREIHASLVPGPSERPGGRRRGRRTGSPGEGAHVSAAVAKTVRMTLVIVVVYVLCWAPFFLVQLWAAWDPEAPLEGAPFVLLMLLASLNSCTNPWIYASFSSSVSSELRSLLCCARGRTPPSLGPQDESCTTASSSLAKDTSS
Outline: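 Human V2 receptor stably expressed in CHO cells, butyrate-treated (5 mM, overnight); membranes at 5-10 µg protein/assay competed against 1-3 nM [3H]AVP. Fluorescent ligand ranged 1 pM-1 µM; nonspecific binding defined with 1 µM unlabeled ligand. Incubation 1 h at 30 °C. Ki from nonlinear least-squares fit of two independent experiments, each run in triplicate.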

[4] = target: T2, Oxytocin receptor (Homo sapiens, UniProt P30559); test: Binding affinity for human oxytocin receptor
T2 sequence (P30559 whole entry): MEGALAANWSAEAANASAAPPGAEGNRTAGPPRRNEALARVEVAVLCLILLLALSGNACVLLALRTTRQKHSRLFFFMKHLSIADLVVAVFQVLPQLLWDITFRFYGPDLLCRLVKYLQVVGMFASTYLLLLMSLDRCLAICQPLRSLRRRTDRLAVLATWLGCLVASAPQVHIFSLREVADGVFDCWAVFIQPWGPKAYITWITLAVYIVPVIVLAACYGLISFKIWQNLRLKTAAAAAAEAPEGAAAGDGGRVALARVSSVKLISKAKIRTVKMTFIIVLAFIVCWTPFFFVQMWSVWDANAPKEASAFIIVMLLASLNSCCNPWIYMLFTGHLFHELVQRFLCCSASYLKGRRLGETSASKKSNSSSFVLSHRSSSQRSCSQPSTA

Structure (SMILES) | Ki [1] | Ki [2] | Ki [3] | Ki [4]
CC[C@H](C)[C@@H]1NC(=O)[C@H](Cc2ccc(O)cc2)NC(=O)CCSSC[C@@H](C(=O)N2CCC[C@H]2C(=O)N[C@@H](CCCCNC(=O)c2ccc3c(c2)C2(OC3=O)c3ccc(O)cc3Oc3cc(O)ccc32)C(=O)NCC(N)=O)NC(=O)[C@H](CC(N)=O)NC(=O)[C@H]([C@@H](C)O)NC1=O ([Mpa]YITNCPK(6FAM)G-NH2; disulfide 1-6) | 0.0255 µM | 0.15 µM | > 10 µM | 0.0018 µM
CC[C@H](C)[C@@H]1NC(=O)[C@H](Cc2ccc(O)cc2)NC(=O)CCSSC[C@@H](C(=O)N2CCC[C@H]2C(=O)N[C@@H](CCCNC(=O)c2ccc3c(c2)C2(OC3=O)c3ccc(O)cc3Oc3cc(O)ccc32)C(=O)NCC(N)=O)NC(=O)[C@H](CC(N)=O)NC(=O)[C@H]([C@@H](C)O)NC1=O ([Mpa]YITNCP[Orn](6FAM)G-NH2; disulfide 1-6) | 0.03 µM | 0.282 µM | > 10 µM | 0.0004 µM
CC[C@H](C)[C@@H]1NC(=O)[C@H](Cc2ccc(O)cc2)NC(=O)[C@@H](O)CSSC[C@@H](C(=O)N2CCC[C@H]2C(=O)N[C@@H](CCCCNC(=O)c2ccc3c(c2)C2(OC3=O)c3ccc(O)cc3Oc3cc(O)ccc32)C(=O)NCC(N)=O)NC(=O)[C@H](CC(N)=O)NC(=O)[C@H]([C@@H](C)O)NC1=O (YITNCPK(6FAM)G-NH2; linker N-5 via X1) | 0.0173 µM | 0.053 µM | > 10 µM | 0.00032 µM
CC[C@H](C)[C@@H]1NC(=O)[C@H](Cc2ccc(O)cc2)NC(=O)[C@@H](O)CSSC[C@@H](C(=O)N2CCC[C@H]2C(=O)N[C@@H](CCCNC(=O)c2ccc3c(c2)C2(OC3=O)c3ccc(O)cc3Oc3cc(O)ccc32)C(=O)NCC(N)=O)NC(=O)[C@H](CC(N)=O)NC(=O)[C@H]([C@@H](C)O)NC1=O (YITNCP[Orn](6FAM)G-NH2; linker N-5 via X1) | 0.0118 µM | 0.087 µM | > 1 µM | 0.00017 µM
